This is an account of results in ChEMBL document CHEMBL4312015, “Design, synthesis and 3D-QSAR analysis of novel thiopyranopyrimidine derivatives as potential antitumor agents inhibiting A549 and Hela cancer cells” (Eur J Med Chem, 2020).

pIC50: −log10 of the molar value. Calls of active or inactive are those of the source. The rule behind the calls is not given here.

As a reminder, the inhibition is the share of the control response that was lost under treatment. The term pIC50 denotes the IC50 on a negative log10 scale, so that one unit is a factor of ten.

For assay [1], the system named is A549. As to the kind of experiment: Induction of apoptosis in human A549 cells assessed as late apoptotic cells at 0.716 uM after 24 hrs by AnnexinV-FITC/propidium iodide staining based FACSCalibur flow cytometry analysis (reference value: 1.74 %). It counts as functional. For orientation: In flow cytometry, cells or beads pass a laser one at a time.
The subject of assay [2] is A549. As to the kind of experiment: Cell cycle arrest in human A549 cells assessed as accumulation at G0/G1 phase at 0.716 uM after 24 hrs by propidium iodide staining based FACSCalibur flow cytometry analysis (reference value: 74.31 %). The format is functional. The procedure, abridged:
(§1)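 A549 cells seeded in 6-well plates for 24 h, then treated for 24 h; vehicle was 0.1% DMSO. Cells were harvested as single-cell suspensions, fixed in 70% ice-cold ethanol for 12 h, and stained with propidium iodide. DNA content was measured by flow cytometry. AZD9291 at 0.462 uM was included as reference.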

Assay [3] concerns NCI-H1975. As to the kind of experiment: Antiproliferative activity human NCI-H1975 cells harboring EGFR T790M/L858R double mutant assessed as inhibition of cell growth at 10 uM after 72 hrs by MTT assay relative to control. It counts as functional. The conditions noted are these: NCI-H1975, 72 h. The essentials: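 H1975 cells exposed to compound at a single 10 uM concentration. Growth inhibition rate read by MTT after 72 h in 96-well plates, with AZD9291 as positive control. Values are an average of two separate determinations.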

For assay [4], the system named is A549. The assay can be described thus: Antiproliferative activity against human A549 cells assessed as inhibition of cell growth after 72 hrs by MTT assay. The format is functional, cell-based. Particulars: A549, 72 h. The essentials: (§2)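 Cell lines from the Chinese Academy of Sciences cell collection, grown in 96-well plates with a range of compound concentrations for 72 h. Viability read by MTT, with AZD9291 as positive control. IC50 values are averages of three determinations per the methods section; table footnotes state an average of two separate determinations.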
On the technique in general: Tetrazolium dyes change colour on reduction, which living cells bring about.

For assay [5], the target named is Epidermal growth factor receptor (Homo sapiens, UniProt P00533, L858R/T790M). As to the kind of experiment: Inhibition of EGFR T790M/L858R double mutant (unknown origin) using biotin as substrate in presence of ATP by mobility shift assay based ELISA. On the technique in general: ELISA stands for enzyme-linked immunosorbent assay.
Assay [6] has as its target T1, Epidermal growth factor receptor (Homo sapiens, UniProt P00533). As to the kind of experiment: Inhibition of wildtype EGFR (unknown origin) using biotin as substrate in presence of ATP by mobility shift assay based ELISA.
Assay [7] relates to NCI-H1975. The assay can be described thus: Antiproliferative activity against human NCI-H1975 cells harboring EGFR T790M/L858R double mutant assessed as inhibition of cell growth after 72 hrs by MTT assay. The conditions noted are these: NCI-H1975, 72 h. It counts as functional, cell-based. The procedure, abridged: as §2
The test system of assay [8] is A549. As to the kind of experiment: Induction of apoptosis in human A549 cells assessed as viable cells at 0.716 uM after 24 hrs by AnnexinV-FITC/propidium iodide staining based FACSCalibur flow cytometry analysis (reference value: 94.42 %). It counts as functional. Particulars: A549, 24 h, read-out: Activity.
Assay [9] relates to A549. As to the kind of experiment: Cell cycle arrest in human A549 cells assessed as accumulation at S phase at 0.716 uM after 24 hrs by propidium iodide staining based FACSCalibur flow cytometry analysis (reference value: 22.24 %). The format is functional. The essentials:
as §1

The species entered for another assay is Homo sapiens. As to the kind of experiment: Selectivity ratio of IC50 for wildtype EGFR (unknown origin) to IC50 for EGFR T790M/L858R double mutant (unknown origin) by mobility shift assay based ELISA.
The subject of assay [10] is A549. As to the kind of experiment: Cell cycle arrest in human A549 cells assessed as accumulation at G2/M phase at 0.716 uM after 24 hrs by propidium iodide staining based FACSCalibur flow cytometry analysis (reference value: 3.45 %). It counts as functional. The essentials:
as §1

In assay [11] the test system is A549. As to the kind of experiment: Induction of apoptosis in human A549 cells assessed as necrotic cells at 0.716 uM after 24 hrs by AnnexinV-FITC/propidium iodide staining based FACSCalibur flow cytometry analysis (reference value: 0.33 %). It counts as functional.
Assay [12] deals with HeLa. The assay can be described thus: Antiproliferative activity against human HeLa cells assessed as inhibition of cell growth after 72 hrs by MTT assay. The format is functional, cell-based. The conditions noted are these: for pIC50: read-out: IC50; for IC50: read-out: pIC50 (converted). The procedure, abridged:
as §2

In assay [13] the test system is A549. As to the kind of experiment: Induction of apoptosis in human A549 cells assessed as early apoptotic cells at 0.716 uM after 24 hrs by AnnexinV-FITC/propidium iodide staining based FACSCalibur flow cytometry analysis (reference value: 3.51 %). The format is functional.
Assay [14] relates to A549. The assay can be described thus: Cell cycle arrest in human A549 cells assessed as accumulation at G2/M phase at 0.057 uM after 24 hrs by propidium iodide staining based FACSCalibur flow cytometry analysis (reference value: 3.45 %). It counts as functional. The essentials: as §1
Assay [15] deals with A549. The assay can be described thus: Induction of apoptosis in human A549 cells assessed as early apoptotic cells at 0.057 uM after 24 hrs by AnnexinV-FITC/propidium iodide staining based FACSCalibur flow cytometry analysis (reference value: 3.51 %). The format is functional.
Assay [16] relates to A549. As to the kind of experiment: Induction of apoptosis in human A549 cells assessed as viable cells at 0.057 uM after 24 hrs by AnnexinV-FITC/propidium iodide staining based FACSCalibur flow cytometry analysis (reference value: 94.42 %). The format is functional. The conditions noted are these: A549, 24 h, read-out: Activity.
The subject of assay [17] is A549. As to the kind of experiment: Cell cycle arrest in human A549 cells assessed as accumulation at G0/G1 phase at 0.057 uM after 24 hrs by propidium iodide staining based FACSCalibur flow cytometry analysis (reference value: 74.31 %). It counts as functional. The procedure, abridged:
as §1

Assay [18] has as its system HeLa. The assay can be described thus: Inhibition of EFGR protein expression in human HeLa cells after 24 hrs by Western blot analysis. It counts as functional, cell-based. The essentials: (§3)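 HeLa cells treated for 24 h with graded compound concentrations, with AZD9291 as positive control. Whole-cell lysates were made in RIPA buffer and protein measured by BCA. Equal protein was run on 10% SDS-PAGE, transferred to PVDF on ice, and probed for EGFR, p-EGFR and GAPDH.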

The target in assay [19] is T1, Epidermal growth factor receptor. The assay can be described thus: Inhibition of EFGR phosphorylation in human HeLa cells at 0.1 to 10 uM after 24 hrs by Western blot analysis. The format is cell-based. The procedure, abridged:
as §3

The subject of assay [20] is A549. The assay can be described thus: Cell cycle arrest in human A549 cells assessed as accumulation at S phase at 0.057 uM after 24 hrs by propidium iodide staining based FACSCalibur flow cytometry analysis (reference value: 22.24 %). It counts as functional. The essentials:
as §1

Assay [21] concerns A549. The assay can be described thus: Induction of apoptosis in human A549 cells assessed as necrotic cells at 0.057 uM after 24 hrs by AnnexinV-FITC/propidium iodide staining based FACSCalibur flow cytometry analysis (reference value: 0.33 %). It counts as functional.
Assay [22] relates to A549. The assay can be described thus: Induction of apoptosis in human A549 cells assessed as late apoptotic cells at 0.057 uM after 24 hrs by AnnexinV-FITC/propidium iodide staining based FACSCalibur flow cytometry analysis (reference value: 1.74 %). It counts as functional.

T1 sequence (P00533 whole entry): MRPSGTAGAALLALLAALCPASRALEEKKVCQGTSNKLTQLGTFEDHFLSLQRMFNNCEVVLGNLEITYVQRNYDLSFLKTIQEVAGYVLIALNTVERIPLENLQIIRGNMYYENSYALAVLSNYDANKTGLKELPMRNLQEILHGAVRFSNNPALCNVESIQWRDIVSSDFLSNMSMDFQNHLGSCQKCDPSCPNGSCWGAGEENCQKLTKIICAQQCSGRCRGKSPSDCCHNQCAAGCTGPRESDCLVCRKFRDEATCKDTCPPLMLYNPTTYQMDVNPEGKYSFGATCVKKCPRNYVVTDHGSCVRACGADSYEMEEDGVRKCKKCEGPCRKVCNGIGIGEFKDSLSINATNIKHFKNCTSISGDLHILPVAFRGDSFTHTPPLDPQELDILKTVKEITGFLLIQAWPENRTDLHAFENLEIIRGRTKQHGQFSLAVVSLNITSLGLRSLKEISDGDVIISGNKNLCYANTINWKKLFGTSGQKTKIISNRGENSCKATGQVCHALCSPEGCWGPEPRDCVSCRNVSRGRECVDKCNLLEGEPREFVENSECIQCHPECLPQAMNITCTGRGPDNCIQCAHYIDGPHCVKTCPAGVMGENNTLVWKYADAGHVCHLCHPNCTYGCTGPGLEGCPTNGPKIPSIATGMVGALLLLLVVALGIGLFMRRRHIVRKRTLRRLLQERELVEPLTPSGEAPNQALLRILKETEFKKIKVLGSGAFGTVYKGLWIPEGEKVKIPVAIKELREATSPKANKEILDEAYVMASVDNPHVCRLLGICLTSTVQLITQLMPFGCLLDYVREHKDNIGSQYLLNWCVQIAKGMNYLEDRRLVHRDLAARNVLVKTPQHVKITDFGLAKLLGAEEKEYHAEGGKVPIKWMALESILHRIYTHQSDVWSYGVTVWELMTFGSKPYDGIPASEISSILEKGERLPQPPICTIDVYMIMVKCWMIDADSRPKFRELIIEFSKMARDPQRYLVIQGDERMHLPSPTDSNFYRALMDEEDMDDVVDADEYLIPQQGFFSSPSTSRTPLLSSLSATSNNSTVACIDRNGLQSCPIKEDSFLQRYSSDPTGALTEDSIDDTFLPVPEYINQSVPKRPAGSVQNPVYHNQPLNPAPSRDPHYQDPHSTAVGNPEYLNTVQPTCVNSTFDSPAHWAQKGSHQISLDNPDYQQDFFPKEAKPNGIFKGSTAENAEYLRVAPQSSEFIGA
Chain of Epidermal growth factor receptor (Homo sapiens, UniProt P00533, L858R/T790M) (P00533 25-1210 T790M/L858R limits assumed): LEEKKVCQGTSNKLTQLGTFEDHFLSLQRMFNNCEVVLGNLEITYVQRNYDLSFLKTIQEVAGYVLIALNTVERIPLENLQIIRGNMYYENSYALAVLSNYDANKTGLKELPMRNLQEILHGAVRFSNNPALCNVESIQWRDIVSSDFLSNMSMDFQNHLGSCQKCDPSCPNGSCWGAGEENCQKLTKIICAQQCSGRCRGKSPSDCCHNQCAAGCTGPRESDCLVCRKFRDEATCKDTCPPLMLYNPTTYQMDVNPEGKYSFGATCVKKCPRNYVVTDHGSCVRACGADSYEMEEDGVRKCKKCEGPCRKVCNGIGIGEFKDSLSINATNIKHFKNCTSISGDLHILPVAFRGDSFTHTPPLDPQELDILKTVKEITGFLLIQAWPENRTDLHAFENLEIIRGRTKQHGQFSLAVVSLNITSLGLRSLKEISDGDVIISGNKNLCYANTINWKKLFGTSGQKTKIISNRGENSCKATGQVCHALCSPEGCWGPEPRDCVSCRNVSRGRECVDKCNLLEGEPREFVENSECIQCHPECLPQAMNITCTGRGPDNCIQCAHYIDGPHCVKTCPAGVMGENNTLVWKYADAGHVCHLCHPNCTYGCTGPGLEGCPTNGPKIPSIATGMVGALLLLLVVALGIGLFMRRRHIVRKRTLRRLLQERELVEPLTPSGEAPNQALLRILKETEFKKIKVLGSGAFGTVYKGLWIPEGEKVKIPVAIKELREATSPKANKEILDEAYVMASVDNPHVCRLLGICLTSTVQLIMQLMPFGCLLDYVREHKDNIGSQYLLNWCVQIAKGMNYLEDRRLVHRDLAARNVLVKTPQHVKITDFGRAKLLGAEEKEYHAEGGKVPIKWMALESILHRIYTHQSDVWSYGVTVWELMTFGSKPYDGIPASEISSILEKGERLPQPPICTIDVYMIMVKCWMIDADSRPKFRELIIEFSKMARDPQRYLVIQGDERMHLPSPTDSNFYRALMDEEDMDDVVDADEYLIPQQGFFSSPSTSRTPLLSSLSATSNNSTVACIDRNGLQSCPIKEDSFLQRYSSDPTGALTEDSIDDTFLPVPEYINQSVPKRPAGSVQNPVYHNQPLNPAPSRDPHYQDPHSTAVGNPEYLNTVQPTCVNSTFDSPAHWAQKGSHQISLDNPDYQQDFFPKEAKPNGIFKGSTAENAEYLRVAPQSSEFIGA

In the case of `C=C(Cl)C(=O)Nc1cc(Nc2nc3c(c(-c4cn(C)c5ccccc45)n2)CSCC3)c(OC)cc1N(C)CCN(C)C`, the Activity in the assay with A549 [1] was found to be 5.99%; in the assay with A549 [2], 60.51%; in the assay with A549 [9], 27.14%; with A549 [10], 12.35%; in the assay with A549 [11], 0.6%; with A549 [13], 7.56%. Besides, the inhibition at 10 µM in the assay with NCI-H1975 [3] amounted to 99.6%. Moreover, the negative-log IC50 (pIC50) with A549 [4] was 6.15; in assay [5] it was 7.51; in assay [6], 6.24; in the assay on NCI-H1975 [7], 5.38; in the assay on HeLa [12], 6.00. Also, the viability at 0.716 µM in the assay with A549 [8] is 85.9%. The Ratio IC50 in the assay filed under Homo sapiens amounted to 18.4. The IC50 in the assay on HeLa [12] was 1000 nM.
Take `CCC/C=C\C(=O)Nc1cc(Nc2nc3c(c(-c4cn(C)c5ccccc45)n2)CS(=O)(=O)CC3)c(OC)cc1N(C)CCN(C)C`: the Activity is recorded as 10.63% in the assay with A549 [14]; 5.87% in the assay on A549 [15]; 69.17% with A549 [17]; 20.2% in the assay on A549 [20]; 0.08% with A549 [21]; 5.92% in the assay with A549 [22]. Besides, the viability at 0.057 µM in the assay on A549 [16] stood at 88.1%. Further, in the assay on NCI-H1975 [3], the inhibition at 10 µM amounted to 99.5%. The negative logarithm of the IC50 (pIC50) in the assay on A549 [4] was 7.24; in assay [5], 7.80; in [6], less than 5.70; in the assay on NCI-H1975 [7], 6.04; in the assay on HeLa [12] it was 6.98. Moreover, the inhibition entry with HeLa [18] is “Dose-dependent effect”. Besides, the inhibition result in assay [19] was “inactive”. The Ratio IC50 in the assay filed under Homo sapiens is greater than 125. For the same compound, the IC50 in the assay on HeLa [12] is 104 nM.
